Laboratory results reported in ChEMBL document CHEMBL1122635, “Synthesis and physicochemical and neurotoxicity studies of 1-(4-substituted-2,5-dihydroxyphenyl)-2-aminoethane analogues of 6-hydroxydopamine” (1984).

Experiments:
[1] = tested on: Rattus norvegicus; experiment: Ability to inhibit norepinephrine uptake in rat atria was determined at 122 umol/kg; type: functional
Outline: (§1)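 Male Sprague-Dawley rats (120 ± 10 g) got the dose in 0.9% saline with 0.1% ascorbic acid, 0.2 mL i.v. via the left femoral vein under light halothane. Controls got vehicle. At 24 h, atria were cut into four 10-15 mg pieces and incubated 30 min at 37 °C under 95% O2/5% CO2 in Krebs-Ringer bicarbonate (pH 7.35) with 10^-7 M [3H]NE. A 10 min washout followed, then HClO4 extracts were counted. Inhibition = control minus treated, 12 determinations from 3 rats, mean ± SD.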

[2] = tested on: Rattus norvegicus; experiment: Ability to inhibit norepinephrine uptake in rat atria was determined at 243 umol/kg; type: functional; outline: as §1
[3] = tested on: Rattus norvegicus; experiment: Ability to inhibit norepinephrine uptake in rat atria was determined at 730uM/kg; b denotes 'Rats expired with in 30 min after injection'; type: functional, organism-based; outline: as §1
[4] = tested on: Rattus norvegicus; experiment: Ability to inhibit norepinephrine uptake in rat atria was determined at 365 umol/kg; type: functional; outline: as §1
[5] = tested on: Rattus norvegicus; experiment: Ability to inhibit norepinephrine uptake in rat atria was determined at 486uM/kg; b denotes 'Rats expired with in 30 min after injection'; type: functional, organism-based; outline: as §1
[6] = tested on: Rattus norvegicus; experiment: Ability to inhibit norepinephrine uptake in rat atria was determined at 486 umol/kg; type: functional; outline: as §1
[7] = tested on: Rattus norvegicus; experiment: Ability to inhibit norepinephrine uptake in rat atria was determined at 365uM/kg; b denotes 'Rats expired with in 30 min after injection'; type: functional, organism-based; outline: as §1
[8] = tested on: Rattus norvegicus; experiment: Ability to inhibit norepinephrine uptake in rat atria was determined at122uM/kg; b denotes 'Rats expired with in 30 min after injection'; type: functional, organism-based; outline: as §1
[9] = tested on: Rattus norvegicus; experiment: Ability to inhibit norepinephrine uptake in rat atria was determined at 24 uM/kg; type: functional; outline: as §1
[10] = tested on: Rattus norvegicus; experiment: Ability to inhibit norepinephrine uptake in rat atria was determined at 73 uM/kg; type: functional; outline: as §1
[11] = tested on: Rattus norvegicus; experiment: Ability to inhibit norepinephrine uptake in rat atria was determined at 97 umol/kg; type: functional; outline: as §1
[12] = tested on: Rattus norvegicus; experiment: Ability to inhibit norepinephrine uptake in rat atria was determined at 243uM/kg; b denotes 'Rats expired with in 30 min after injection'; type: functional, organism-based; outline: as §1
[13] = tested on: Rattus norvegicus; experiment: Ability to inhibit norepinephrine uptake in rat atria was determined at 49 uM/kg; type: functional; outline: as §1

| SMILES | inhibition in vivo at 122 µmol/kg [1] | inhibition in vivo at 243 µmol/kg [2] | inhibition [3] | inhibition [5] | inhibition in vivo at 486 µmol/kg [6] | Inhibition [10] | further results |
| --- | --- | --- | --- | --- | --- | --- | --- |
| NCCc1cc(O)c(Br)cc1O | 0% | 10% | – | – | – | – | – |
| COc1cc(O)c(CCN)cc1O | – | – | Rats expired within 30min after injection | Rats expired within 30min after injection | – | – | inhibition in vivo at 365 µmol/kg [4]: 26% |
| NCCc1cc(O)ccc1O | – | – | – | – | 0% | – | – |
| NCCc1cc(O)c([N+](=O)[O-])cc1O | – | – | – | – | 0% | – | – |
| NCCc1cc(O)c(N)cc1O | – | – | Rats expired within 30min after injection | Rats expired within 30min after injection | – | 80% | inhibition [7]: Rats expired within 30min after injection; inhibition [8]: Rats expired within 30min after injection; Inhibition [9]: 20%; inhibition in vivo at 97 µmol/kg [11]: 91%; inhibition [12]: Rats expired within 30min after injection; Inhibition [13]: 60% |
| Cc1cc(O)c(CCN)cc1O | 19% | 27% | Rats expired within 30min after injection | Rats expired within 30min after injection | – | 16% | inhibition in vivo at 365 µmol/kg [4]: 24% |
| N#Cc1cc(O)c(CCN)cc1O | – | – | – | – | 0% | – | – |
| NCCc1cc(O)c(C(=O)O)cc1O | – | – | – | – | 0% | – | – |
| NCCc1cc(O)c(O)cc1O [OXIDOPAMINE] | 79% | 85% | – | – | 87% | 74% | Inhibition [9]: 45%; inhibition in vivo at 97 µmol/kg [11]: 79%; Inhibition [13]: 68% |
| NCCc1cc(O)c(Cl)cc1O | – | – | – | – | 0% | – | – |
